Test results taken from ChEMBL document CHEMBL4808254, “Further SAR studies on natural template based neuroprotective molecules for the treatment of Alzheimer's disease” (Bioorg Med Chem, 2021).
Activity calls are given as the source filed them. The rule behind the calls is not given here.

Columns and labels:
[1] = Antioxidant activity assessed as DPPH radical scavenging activity measured after 25 mins by microplate reader based assay; assay type: functional
Procedure, shortened: (§1)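 Test compound at serial concentrations (single 20 µM for percent values) mixed 1:1 with 200 µM DPPH in methanol; 25 min at 37 °C with shaking at 300 rpm; absorbance read at 517 nm. Percent scavenging taken against DPPH control; IC50 is the concentration that removes 50% of radical. Mean ± SD of three independent experiments.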

Acetylcholinesterase [2] = target: T1, Acetylcholinesterase (Homo sapiens, UniProt P22303); experiment: Inhibition of AChE in human erythrocytes using acetylthiocholine iodide as substrate preincubated with enzyme for 30 mins followed by substrate addition and measured after 30 mins by Ellman's method; assay type: cell-based, Erythrocyte
T1 sequence (P22303 whole entry): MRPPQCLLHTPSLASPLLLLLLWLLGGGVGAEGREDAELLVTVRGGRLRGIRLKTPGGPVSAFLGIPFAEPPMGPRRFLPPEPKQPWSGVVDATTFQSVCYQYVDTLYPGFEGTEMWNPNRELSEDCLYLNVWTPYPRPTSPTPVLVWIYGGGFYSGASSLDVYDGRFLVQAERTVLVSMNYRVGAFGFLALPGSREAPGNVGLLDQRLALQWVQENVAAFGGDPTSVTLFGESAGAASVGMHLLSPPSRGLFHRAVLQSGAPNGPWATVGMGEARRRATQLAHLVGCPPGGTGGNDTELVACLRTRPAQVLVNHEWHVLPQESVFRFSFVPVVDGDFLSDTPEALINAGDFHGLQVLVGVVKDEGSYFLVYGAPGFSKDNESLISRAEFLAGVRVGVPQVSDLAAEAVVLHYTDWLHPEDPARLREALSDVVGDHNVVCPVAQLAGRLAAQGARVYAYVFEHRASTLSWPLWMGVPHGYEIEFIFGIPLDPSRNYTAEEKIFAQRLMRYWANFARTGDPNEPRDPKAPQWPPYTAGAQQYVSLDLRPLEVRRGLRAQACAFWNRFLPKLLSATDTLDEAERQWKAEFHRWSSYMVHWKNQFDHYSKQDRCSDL

Cholinesterase = Cholinesterase (Equus caballus, UniProt P81908); experiment: Inhibition of equine serum BChE using butyrylthiocholine iodide as substrate preincubated with enzyme for 30 mins followed by substrate addition and measured after 30 mins by Ellman's method; assay type: cell-free
Sequence of Cholinesterase (P81908 whole entry): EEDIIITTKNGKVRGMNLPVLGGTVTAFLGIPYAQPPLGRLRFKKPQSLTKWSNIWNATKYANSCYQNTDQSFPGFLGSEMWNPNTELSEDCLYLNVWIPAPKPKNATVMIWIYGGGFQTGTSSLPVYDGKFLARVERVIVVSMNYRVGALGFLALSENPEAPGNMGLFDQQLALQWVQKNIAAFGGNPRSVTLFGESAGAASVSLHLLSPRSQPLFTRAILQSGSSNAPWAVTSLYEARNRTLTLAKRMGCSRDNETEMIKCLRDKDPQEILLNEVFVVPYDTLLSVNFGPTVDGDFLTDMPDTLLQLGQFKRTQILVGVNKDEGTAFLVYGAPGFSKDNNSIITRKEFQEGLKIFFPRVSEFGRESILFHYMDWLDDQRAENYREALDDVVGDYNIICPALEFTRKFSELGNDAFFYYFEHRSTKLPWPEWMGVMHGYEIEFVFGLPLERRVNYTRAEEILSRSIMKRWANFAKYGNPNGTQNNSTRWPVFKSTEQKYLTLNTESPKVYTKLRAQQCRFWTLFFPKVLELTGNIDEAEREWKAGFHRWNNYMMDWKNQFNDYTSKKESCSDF
Procedure, shortened: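 Equine BChE (0.06 U/mL) preincubated with a range of inhibitor concentrations, 37 °C, 30 min. BTCI (15 mM) then added for 30 min, followed by DTNB (1.5 mM). A415 recorded. Mean ± SD of two or three independent experiments, each in triplicate.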

[3] = Antioxidant activity assessed as DPPH radical scavenging activity at 20 uM measured after 25 mins by microplate reader based assay relative to control; assay type: functional; procedure, shortened: as §1
[4] = Permeability of the compound in PBS buffer at pH 7.4 at 500 uM incubated for 18 hrs by PAMPA-BBB assay
Acetylcholinesterase [5] = target: T1, Acetylcholinesterase; experiment: Mixed inhibition of human erythrocyte AChE using different concentration of acetylthiocholine iodide as substrate preincubated with enzyme for 30 mins by Lineweaver-Burk plot analysis; assay type: tissue-based
Procedure, shortened: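 hAChE preincubated with inhibitor at three concentrations, 37 °C, 30 min. ATCI added at 0.5, 1.0, 1.5, 2.0 and 2.5 mM, then DTNB (0.15 mM). A415 recorded. Lineweaver-Burk double-reciprocal analysis used to assign the mechanism. Duplicate runs; mean ± SD of two independent experiments.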

[6] = target: Cholinesterase (Equus caballus) (UniProt P81908); experiment: Mixed inhibition of equine serum BChE using different concentration of butyrylthiocholine iodide as substrate preincubated with enzyme for 30 mins by Lineweaver-Burk plot analysis; assay type: cell-free
Sequence of Cholinesterase (Equus caballus) (P81908 whole entry): as above
Procedure, shortened: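 eqBChE preincubated with inhibitor at three concentrations, 37 °C, 30 min. BTCI added at 5, 10, 15, 20 and 25 mM, then DTNB (1.5 mM). Absorbance read at 415 nm. Double-reciprocal 1/[S] vs 1/V plots used to assign inhibition type. Duplicate runs; mean ± SD of two independent experiments.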

Acetylcholinesterase [7] = target: T1, Acetylcholinesterase; experiment: Inhibition of AChE in human erythrocytes using acetylthiocholine iodide as substrate at 20 uM preincubated with enzyme for 30 mins followed by substrate addition and measured after 30 mins by Ellman's method relative to control; assay type: cell-based; conditions: Erythrocyte, time 60.0 min
Procedure, shortened: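 hAChE (0.022 U/mL) preincubated with inhibitor at 20 µM, 37 °C, 30 min. ATCI (1.5 mM) then added and incubated a further 30 min, followed by DTNB (0.15 mM). Absorbance read at 415 nm. % inhibition = [(Ac − Ai)/Ac] × 100 against an uninhibited enzyme. Mean ± SD of two or three experiments run in triplicate.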

[8] = target: Cholinesterase (Equus caballus) (UniProt P81908); experiment: Inhibition of equine serum BChE using butyrylthiocholine iodide as substrate at 20 uM preincubated with enzyme for 30 mins followed by substrate addition and measured after 30 mins by Ellman's method relative to control; assay type: cell-free; conditions: time 60.0 min
Procedure, shortened: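 Equine BChE (0.06 U/mL) preincubated with inhibitor at 20 µM, 37 °C, 30 min. BTCI (15 mM) then added and incubated a further 30 min, followed by DTNB (1.5 mM). Absorbance read at 415 nm. % inhibition taken relative to an enzyme-only control. Mean ± SD of two or three experiments run in triplicate.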

Mus musculus = experiment: Reversal of scopolamine induced cognitive memory impairment in C57BL/6 mouse assessed as escape latency time at 10 mg/kg, po administered 30 mins prior to scopolamine injection daily for 14 days by Morris water maze test (reference value: 50.11 +/-5.91 secs); assay type: functional; conditions: time 14 day
[9] = Metal chelating activity assessed as compound-Fe3+ complex formation at 600 uM measured after 24 hrs at pH 4.2 in presence Fecl3.6H2O by UV-Vis spectroscopic analysis
Procedure, shortened: (§2)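 600 µM compound and 600 µM FeCl3·6H2O, both in methanol, mixed in equal volume and shaken at 1000 rpm for 24 h at 25 °C, then UV-scanned. For pH 7.4, diluted DIPEA added before rescanning. Spectra recorded from 300 to 700 nm, with the d–d region at 400–700 nm. Run in duplicate.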

[10] = Metal chelating activity assessed as compound-Fe3+ complex formation at 600 uM measured after 24 hrs at pH 7.4 in presence Fecl3.6H2O by UV-Vis spectroscopic analysis; procedure, shortened: as §2
N2a [11] = experiment: Neuroprotective activity against H2O2-induced neurotoxicity in mouse N2a cells assessed as increase in cell viability at 1 to 20 uM preincubated for 24 hrs followed by co-incubation with H2O2 and measured after 24 hrs by MTT assay; assay type: functional, cell-based; conditions: dose 1-20 µM, time 48.0 hrs
Procedure, shortened: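 N2a cells seeded at 1 × 10^4/well and left overnight. Pre-incubated 24 h with 1, 2.5, 5, 10 or 20 µM, then co-incubated with 600 µM H2O2 for a further 24 h. MTT added for 4 h at 37 °C and formazan extracted in 0.04 N HCl/isopropanol for 1 h. OD read at 570 nm; viability as percent of untreated control. Three independent experiments, mean ± SEM.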

N2a [12] = experiment: Cytotoxicity against mouse N2a cells assessed as effect on cell viability at 0.01 to 20 uM measured after 24 hrs by MTT assay; assay type: cell-based; conditions: dose 0.01-20 µM
Procedure, shortened: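 Neuro2a cells seeded at 1 × 10^4/well and left overnight to adhere. Exposed to 0.01, 0.1, 1, 2.5, 5, 10 or 20 µM in triplicate for 24 h at 37 °C in 5% CO2. Viability then read by MTT and expressed as percent of untreated cells. Mean ± SE of three independent experiments.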

[13] = Metal chelating activity assessed as mole fraction required to show 1:1 stoichiometry for compound-Fe3+ complex formation measured after 24 hrs in presence Fecl3.6H2O by Job's plot analysis
Procedure, shortened: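 Stoichiometry by molar-ratio titration of compound against FeCl3 in methanol (0–10 ratio) at room temperature with UV spectra recorded. Job's plot built from Fe(III) mole fraction against absorbance. Means of duplicate runs.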

Compound | IC50 [1] [µM] | IC50 (Acetylcholinesterase [2]) [µM] | IC50 (Cholinesterase) [µM] | Activity [3] [%] | inhibition (Acetylcholinesterase [7]) [%] | other results
COc1cc(/C=C/C(=O)N2CCN(Cc3cccc(Cl)c3)CC2)ccc1O | 61.5 | 15.4 | 14.8 | 23.1 |  | 
COc1cccc(NC(=O)CCNC(=O)/C=C/c2ccc(O)c(OC)c2)c1 |  | 2.41 | 11.3 | 21.3 |  | 
COc1cc(/C=C/C(=O)NCCC(=O)Nc2ccccc2)ccc1O | 95.6 | 14.8 | 16.4 | 10.6 |  | 
COc1cc(/C=C/C(=O)N2CCN(Cc3cccc(F)c3)CC2)ccc1O | 26.6 | 13.1 | 14 | 40.2 |  | Papp at 18 h, 500 µM [4]: 9.57 ×10⁻⁶ cm/s; inhibition (Acetylcholinesterase [5]): Active; inhibition [6]: Active
COc1cc(/C=C/C(=O)N2CCN(Cc3ccccc3F)CC2)ccc1O |  |  | 15.9 |  | 34.2 | 
COc1cc(/C=C/C(=O)N2CCN(Cc3ccccc3C)CC2)ccc1O |  |  | 15.1 |  | 43.1 | 
COc1ccc(CN2CCN(C(=O)/C=C/c3ccc(O)c(OC)c3)CC2)cc1 | 46.4 | 16.4 |  | 30.5 |  | inhibition [8]: 45.1%
COc1cc(/C=C/C(=O)N2CCN(Cc3ccc(C)cc3)CC2)ccc1O |  |  | 14.8 |  | 43.2 | 
COc1ccc2[nH]cc(CCNC(=O)CNC(=O)/C=C/c3ccc(O)c(OC)c3)c2c1 | 20.2 | 0.96 | 1.23 | 51.9 |  | Time (Mus musculus): 32.28 s; Papp at 18 h, 500 µM [4]: 8.51 ×10⁻⁶ cm/s; inhibition (Acetylcholinesterase [5]): Active; Activity [9]: Active; Activity [10]: Active; Activity (N2a [11]): Active; Activity (N2a [12]): Non-Toxic; inhibition [6]: Active; Activity [13]: 50%
COc1cc(/C=C/C(=O)N2CCN(Cc3ccc(C#N)cc3)CC2)ccc1O |  |  | 15.6 |  | 39.4 | 
COc1cc(/C=C/C(=O)N2CCN(Cc3ccc(F)cc3)CC2)ccc1O | 51.9 | 14.5 | 14.8 | 23.1 |  | 
COc1cc(/C=C/C(=O)NCCC(=O)Nc2ccc(Cl)cc2)ccc1O | 84.2 | 5.32 | 7.13 | 18.7 |  | 
COc1cc(/C=C/C(=O)N2CCN(Cc3cccc([N+](=O)[O-])c3)CC2)ccc1O |  |  | 14.6 |  | 38.8 | 
COc1cc(/C=C/C(=O)N2CCN(Cc3ccccc3)CC2)ccc1O | 31.3 | 13.3 |  | 38.4 |  | inhibition [8]: 45.1%
COc1cc(/C=C/C(=O)N2CCN(Cc3cccc(C)c3)CC2)ccc1O | 66 |  | 14.7 | 26.3 | 45.5 | 
COc1cc(/C=C/C(=O)N2CCN(Cc3ccc(Cl)cc3)CC2)ccc1O | 62.4 |  | 15.9 | 32.4 | 37.3 | 
COc1cc(/C=C/C(=O)NCC(=O)NCCc2c[nH]c3ccc(Cl)cc23)ccc1O | 23.6 | 0.84 | 1.29 | 47.3 |  | 
COc1cccc(N2CCN(C(=O)/C=C/c3ccc(O)c(OC)c3)CC2)c1 | 62 |  |  |  |  | 
COc1cc(/C=C/C(=O)N2CCN(Cc3ccccc3C#N)CC2)ccc1O |  |  | 14.9 |  | 45.4 | 
COc1cc(/C=C/C(=O)NCC(=O)NCCc2c[nH]c3ccccc23)ccc1O | 29.1 | 1.42 | 3.14 | 38.5 |  | 
COc1cccc(CN2CCN(C(=O)/C=C/c3ccc(O)c(OC)c3)CC2)c1 |  | 15.2 |  |  |  | inhibition [8]: 49.1%
COc1cc(/C=C/C(=O)N2CCN(Cc3cccc(C#N)c3)CC2)ccc1O |  |  | 14.7 |  | 42.4 | 
COc1cc(/C=C/C(=O)O)ccc1O [FERULATE] | 58.3 |  |  | 33.1 | 15.1 | inhibition [8]: 17.1%
COc1cc(/C=C/C(=O)N2CCN(Cc3ccccc3Cl)CC2)ccc1O |  |  | 15.2 |  | 47 | 
COc1cc(/C=C/C(=O)NCC(=O)Nc2ccc3[nH]ccc3c2)ccc1O | 57.4 |  |  |  |  | 
